From PubChem
p-CIP stab down: lowers stability of the mouse p/CIP coactivator protein; Q05BA5; F442A p/CIP-EGFP cells, EGFP fluorescence, 16 h; decrease of EGFP signal, % at 10 µM; 290,000 tested, 0.01% active; AID 1984;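 active = EGFP signal decrease of at least 30% at 10 µM or well 3 SD below plate mean, unless failing retest; inactive = the rest, including hits failing retest or dose response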
Target sequence (Q05BA5 1-1403): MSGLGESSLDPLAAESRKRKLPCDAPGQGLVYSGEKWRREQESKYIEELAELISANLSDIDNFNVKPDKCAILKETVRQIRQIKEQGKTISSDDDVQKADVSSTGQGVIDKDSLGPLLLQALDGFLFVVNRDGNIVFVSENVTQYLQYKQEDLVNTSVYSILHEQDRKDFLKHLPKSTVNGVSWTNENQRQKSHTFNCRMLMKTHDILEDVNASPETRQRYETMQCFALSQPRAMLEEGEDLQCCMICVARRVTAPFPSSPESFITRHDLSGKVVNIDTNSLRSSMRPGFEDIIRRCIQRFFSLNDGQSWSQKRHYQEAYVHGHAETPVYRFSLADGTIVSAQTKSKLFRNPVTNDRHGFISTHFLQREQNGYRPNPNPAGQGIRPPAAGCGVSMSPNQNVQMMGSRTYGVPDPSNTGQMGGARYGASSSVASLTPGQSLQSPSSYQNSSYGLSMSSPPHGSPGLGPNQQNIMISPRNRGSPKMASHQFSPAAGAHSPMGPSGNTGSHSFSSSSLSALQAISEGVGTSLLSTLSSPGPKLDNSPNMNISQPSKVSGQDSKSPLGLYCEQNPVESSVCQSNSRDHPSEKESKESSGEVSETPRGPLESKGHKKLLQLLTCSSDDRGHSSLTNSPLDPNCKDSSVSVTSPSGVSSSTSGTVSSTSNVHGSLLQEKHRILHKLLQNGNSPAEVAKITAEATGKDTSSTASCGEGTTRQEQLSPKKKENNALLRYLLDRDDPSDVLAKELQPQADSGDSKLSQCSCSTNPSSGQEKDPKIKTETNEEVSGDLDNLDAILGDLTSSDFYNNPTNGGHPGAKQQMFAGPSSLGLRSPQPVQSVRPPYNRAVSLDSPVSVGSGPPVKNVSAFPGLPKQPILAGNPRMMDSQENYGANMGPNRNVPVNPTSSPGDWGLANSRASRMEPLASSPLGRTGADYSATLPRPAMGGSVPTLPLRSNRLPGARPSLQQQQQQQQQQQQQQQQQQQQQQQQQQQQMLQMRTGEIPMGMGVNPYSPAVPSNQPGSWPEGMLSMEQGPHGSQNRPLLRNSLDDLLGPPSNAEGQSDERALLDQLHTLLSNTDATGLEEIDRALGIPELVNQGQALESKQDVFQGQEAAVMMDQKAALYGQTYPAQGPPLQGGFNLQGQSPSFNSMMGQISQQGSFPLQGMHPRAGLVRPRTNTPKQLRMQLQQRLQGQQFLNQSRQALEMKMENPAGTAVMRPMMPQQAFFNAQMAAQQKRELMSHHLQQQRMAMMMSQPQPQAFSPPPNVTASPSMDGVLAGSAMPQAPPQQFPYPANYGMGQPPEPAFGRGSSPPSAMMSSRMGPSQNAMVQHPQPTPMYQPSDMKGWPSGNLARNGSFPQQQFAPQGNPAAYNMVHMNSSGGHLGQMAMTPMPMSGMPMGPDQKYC
T cruzi repl: T. cruzi replication inhibition; T. cruzi beta-gal in NIH3T3, luminescence, 90 h; inhibition, % (test concentration not listed); 300,000 tested, 1.4% active;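 active = mean inhibition across valid replicates above about 55%, limit read from the data; inconclusive = mean below that limit but half or more replicates reach it; inactive = mean below it, under half of replicates reach it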;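 note: signal also drops with host cell toxicity which is not excluded here; 0% = plate median of DMSO wells and 100% = zero luminescence signal; higher percent means less beta-gal luminescence so fewer parasites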
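compound dosing = single 50 nL compound addition per well in DMSO | material = NIH/3T3 host cells with β-galactosidase reporter T. cruzi | input = 5,000 host fibroblasts per well | timing = ≥90 h infection period, 3 h prior cell attachment | read-out basis = percent inhibition of parasite-derived β-gal signal | detection = GalScreen β-gal luminescence, detergent lysis, 60 min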
AI-2 QS modul: Vibrio harveyi AI-2 quorum sensing modulation; Vibrio harveyi JMH597 AI-2 luminescence/OD600 ratio, 9 h; active compounds read low; strain lacks LuxN and CqsS sensors; 0 = neutral-control median; activity change, % at 7.5 µM; 300,000 tested, 0.4% active; AID 2094; in the data active = activity change below about -75%, passing the limit was not always enough; inconclusive = no clear call, values can overlap the other calls;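 note: luminescence divided by OD600 gain over 9 h not by final OD600 alone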
UBC13 inh: human UBC13 polyubiquitination inhibition; P61088; UBC13 polyubiquitin chain formation, TR-FRET; inhibition, % at 20 µM; 330,000 tested, 0.47% active; AID 485273; in the data active = inhibition above about 45%, passing the limit was not always enough; inconclusive = no clear call, values can overlap the other calls
PP1 inh: counter-screen for PP5 inhibitors: inhibitors of human PP1-alpha; purified PP1alpha, OMFP fluorescence; inhibition, % at 6.7 µM; 320,000 tested, 0.9% active; AID 2235;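 active = inhibition above the mean inhibition of all tested compounds plus 3 SD, computed separately for each screening campaign, cut at about 15% in these data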
An asterisk follows results filed as active; ? = inconclusive; . = not tested or not shown. Most compounds without a hit are left out; they make up all but 2.8% or so of the library.

SMILES	p-CIP stab down	T cruzi repl	AI-2 QS modul	UBC13 inh	PP1 inh
O=NN(CCc1ccncc1)c1ccc(OCc2ccccc2)cc1	-14	72*	-25	-7	2
CCn1c(SCC(=O)OC)nnc1-c1c[nH]c2ccccc12	-8	-20	5	24	-2
O=S(=O)(c1ccc(F)cc1)N1CCN(S(=O)(=O)c2cccs2)CC1	-18	7	7	-6	1
CCc1ccc(-c2cc(C(F)(F)F)n3nc(C(=O)Nc4c(C)nn(Cc5ccccc5Cl)c4C)cc3n2)s1	-15	12	26	39	1
CC(=O)NC(=S)NNC(=O)C(c1ccccc1)c1ccccc1	-8	17	-87*	-31	2
CCCOC(=O)C(=O)NNc1ccccc1	5	49	13	4	-1
Cc1csc2nc(O)c(C(=O)NCc3ccc4c(c3)OCO4)c(=O)n12	.	9	24	-15	17*
CCCCCn1c(SCC(=O)OCC)nc2cc(C(=O)N3CCC(C(N)=O)CC3)ccc2c1=O	-5	1	18	8	-3
Cc1ccccc1Nc1nc(-c2sc(NC(=O)c3cccc(Cl)c3)nc2C)cs1	-15	-10	25	-47	11
CC1(C)CC(NC(=O)c2ccccc2)CC(C)(C)N1	-2	-1	15	0	2
CCN(C[C@H]1N[C@@](C)(C(=O)OC)[C@H]2C(=O)N(C)C(=O)[C@@H]12)S(=O)(=O)c1ccc(OC)cc1	.	.	.	3	.
O=C(NC(=S)NNC(=O)c1ccco1)c1ccc(Br)cc1	-15	-49	-128*	-15	13
Cc1ccc(-c2nc(CN3CCCC(C(=O)N4CCOCC4)C3)c(C)o2)cc1 (stereo unspecified)	4	14	19	4	-3
Cc1nc2c(C(=O)NCc3ccc4c(c3)OCO4)cnn2c(C)c1Cc1ccc(F)cc1Cl	7	34	-2	40	-1
C[C@@H](C(=O)NC1CCN(Cc2ccccc2)CC1)N1C(=O)N2CCc3c([nH]c4ccccc34)[C@@]2(C)C1=O	-20	59*	3	23	-3
COc1ccc(-c2cc(=O)oc3c(C)c(OCC(=O)N[C@@H](Cc4ccc(O)cc4)C(=O)O)ccc23)cc1	9	1	26	-11	-5
c1ccc(CCc2nc(-c3ccccc3)no2)cc1	-13	7	-94*	3	0
O=C(Nc1cccc(NC(=O)c2ccc(-c3ccc(Br)cc3)o2)c1)c1ccco1	-10	58*	24	6	3
COc1cccc(NC(=O)COC(=O)c2c3c(nc4ccccc24)CCC(C)C3)c1 (stereo unspecified)	5	73*	33	-4	-2
CC1(C)CC(Nc2ccc(Nc3ccccc3)cc2)CC(C)(C)N1	8	65*	25	.	.
O=C(Nc1ccc(Br)c2ccccc12)c1ccc2ccccc2c1O	-2	-11	14	.	3
COc1ccc(Nc2c3c(nc4ccccc24)CCC3)c(OC)c1	-5	30	34	5	0
Cc1cccc(Nc2nc(-c3ccc4c(c3)OCCO4)cs2)c1	7	-16	6	-3	-2
Clc1ccc(C2=NNC(=NCc3ccc4c(c3)OCO4)SC2)cc1	-10	.	.	.	2
COc1ccccc1C(=O)NC(=Nc1nc2ccccc2o1)NC(=O)c1ccccc1OC	8	71*	17	-1	7
SMILES	p-CIP stab down	T cruzi repl	AI-2 QS modul	UBC13 inh	PP1 inh
Cc1nn2c(SCC(=O)c3cccs3)cc(C(C)(C)C)nc2c1-c1ccccc1	-6	59*	23	-9	-3
COC(=O)c1ccc(OC)c(CN2CCCN(Cc3ccc(F)cc3)S2(=O)=O)c1	-5	57*	9	-3	-1
CNC(=S)N1CCN(c2c(F)cc3c(=O)c(C(=O)O)cn(C4CC4)c3c2OC)CC1C (stereo unspecified)	6	-11	16	3	16*
COc1ccc(/C=C/C(=O)NC(=S)NNC(=O)Cc2cccs2)cc1OC	-5	-23	39	-32	3
Cc1cccc(Nc2n[nH]c(C)c2[N+](=O)[O-])c1	-1	-1	10	-16	3
CC(C)NC(=S)N=Nc1c(O)[nH]c2ccc([N+](=O)[O-])cc12	-7	-18	20	?	7
CNC(=O)N1CCC(C(=O)c2c(C)c(C)c(C)c(C)c2C)CC1	-4	0	15	5	-1
COc1ccc(N(CC(=O)NCCC2=CCCCC2)S(=O)(=O)c2ccccc2)cc1OC	-6	60*	18	-1	4
CCOc1ccc(S(=O)(=O)N2CCCCC2)cc1NC(=O)C1CSC2(C)CCC(=O)N12 (stereo unspecified)	.	2	8	-2	-2
Cc1ccc(OCC(=O)Nc2sc3c(c2C#N)CC(C)(C)NC3(C)C)cc1	-3	-11	29	-2	-5
Cc1cccc(NC(=O)Nc2ccncc2)c1	1	65*	5	-6	-4
C=CCn1c(C2CC2)n[nH]c1=S	-3	-13	19	0	-2
COc1ccccc1-n1c(SCC(=O)NC2CCCCC2)nc2c(c1=O)SCC2	2	20	32	-4	-4
Cc1ccnc(N2C(=O)c3cccc4c([N+](=O)[O-])ccc(c34)C2=O)c1	-14	64*	18	-70	-3
O=C(N/N=C/c1ccncc1)c1ccccc1OCc1ccc(Br)cc1	-6	71*	18	15	1
CCCCNC(=S)Nc1cccc(S(=O)(=O)NC2=NCCC2)c1	.	-13	6	-7	16*
CO[C@H]1C=CO[C@@]2(C)Oc3c(C)c(O)c4c(O)c(c5c(nc6cc(C)ccn65)c4c3C2=O)NC(=O)C(C)=CC=C[C@H](C)[C@H](O)[C@@H](C)[C@@H](O)[C@@H](C)[C@H](OC(C)=O)[C@@H]1C	2	-1	-219*	-64	.
Cc1sc2nc(COC(=O)c3cccc(OC(F)F)c3)[nH]c(=O)c2c1C	-8	-2	51	0	3
COc1ccc(C2(c3ccc(OC)cc3)NC(=O)N(CC(=O)Nc3ccc(OC(F)F)cc3)C2=O)cc1	12	28	3	2	5
O=C(N/N=C/c1c[nH]c2ccccc12)c1cc(-c2ccc3ccccc3c2)n[nH]1	0	-35	-79*	9	-4
Cc1ccc(NC(=O)c2cc(N3C(=O)C=CC3=O)ccc2N2CCOCC2)cc1	-21	59*	27	.	.
CC(C)Nc1nc(NC(C)C)nc(N(C#N)CCOc2ccc(Cl)cc2Cl)n1	3	73*	13	-2	1
O=C(NC1CCCC1)C(c1ccccc1)N(Cc1cccnc1)C(=O)Cc1cccs1 (stereo unspecified)	0	67*	20	-4	-2
CCC(Oc1ccc2c(=O)c(-c3ccccc3OC)coc2c1)C(=O)OCc1ccccc1 (stereo unspecified)	6	1	25	.	17*
Cc1nnc(SCC(=O)Nc2cc(C(F)(F)F)ccc2N2CCOCC2)o1	3	-5	40	2	-4
O=C1c2cccc3cccc(c23)C(=O)N1Cc1ccccc1	5	10	16	25	-2
CC(=O)c1cccc(Nc2cc(C)nc3c(C)cc(C)cc23)c1	-14	56*	-10	7	-3
